The subject of assay [1] is MDA-MB-231. The assay is described as follows: Antiproliferative activity against human MDA-MB-231 cells after 72 hrs by MTT assay. The conditions noted are these: MDA-MB-231, 72 h. Format: functional, cell-based. In short, it runs like this:
(§1)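 Cells were seeded in 96-well plates for 24 h, then exposed to a range of concentrations for 72 h in DMEM/F-12 with 5% FBS. DMSO vehicle controls were matched. MTT was added at 0.5 mg/ml for 2 h at 37 °C, solubilized in DMSO, and read at 570 nm. IC50 is the concentration giving 50% cell death relative to DMSO control. Mean ± SD, n = 6.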
A general note: Tetrazolium dyes change colour on reduction, which living cells bring about.

Assay [2] deals with MCF7. In words: Antiproliferative activity against human MCF7 cells after 72 hrs by MTT assay. It counts as functional, cell-based. As to conditions: MCF7, 72 h. In short, it runs like this:
as §1

In assay [3] the test system is MCF7. In words: Induction of apoptosis in human MCF7 cells assessed as caspase 3/7 activation after 72 hrs by luminescence assay. It counts as functional, cell-based. In short, it runs like this: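 MCF-7 cells were plated at 1×10^4 per well, incubated for 24 h, then treated for 72 h. Caspase-3/7 activity was measured with a Caspase-Glo luminogenic DEVD substrate, and luminescence was reported as relative light units. Compared with DMSO vehicle; mean ± SD, n = 6.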

For assay [4], the system named is MCF7. In words: Antiproliferative activity against human MCF7 cells at 5 uM after 72 hrs by MTT assay in presence of estradiol. It counts as functional, cell-based. Summed up:
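MCF-7 cells (ATCC) were maintained in DMEM/F-12 with 10% FBS at 37 °C and 5% CO2. They were seeded for 24 h, then treated with 5 µM test agent for 72 h in 5% FBS medium, with and without estradiol. Read-out was MTT absorbance at 570 nm, expressed as percent of control wells. Two experiments, each with six replicates; mean ± SD.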

For assay [5], the system named is MDA-MB-231. The assay is described as follows: Ratio of tamoxifen IC50 to compound IC50 for human MDA-MB-231 cells after 72 hrs by MTT assay. Format: functional.
The subject of assay [6] is MCF7. The assay is described as follows: Ratio of tamoxifen IC50 to compound IC50 for human MCF7 cells after 72 hrs by MTT assay. It counts as functional.

Calls of active or inactive are those of the source. The rule behind the calls is not given here.

For the molecule `CC/C(=C(\c1ccccc1)c1ccc(OCCN(C)C)cc1)c1ccccc1` [TAMOXIFEN], the half-maximal inhibitory concentration (IC50) (in general, the concentration needed to halve the response being measured) was found to be 64.8 µM in assay [1] and 28 µM in assay [2].

In the case of `C/C(=C(\c1ccccc1)c1ccc(OCCN2CCN(C)CC2)cc1)c1ccccc1`, the result in assay [3] and in assay [4] was Active. The “Ratio IC50” value in assay [5] and in assay [6] was 2 throughout. Moreover, the IC50 in assay [1] amounted to 10.5 µM; in assay [2] it was 6.75 µM.

As for `C/C(=C(\c1ccccc1)c1ccc(OCCN2CCNCC2)cc1)c1ccc(F)cc1`, the outcome in assay [3] and in assay [4] was Active. Besides, the “Ratio IC50” value in assay [5] and in assay [6] was 2 throughout. Further, the values for the half-inhibitory concentration (IC50) in assay [1] and in assay [2] were 13 µM and 5.58 µM, respectively.

As to `C/C(=C(\c1ccccc1)c1ccc(OCCN2CCN(C)CC2)cc1)c1ccc(F)cc1`, the results for the IC50 in assay [1] and in assay [2] were more than 100 µM and 86.3 µM, respectively.

In the case of `C/C(=C(\c1ccccc1)c1ccc(OCCN2CCCCC2)cc1)c1ccccc1`, the IC50 is 73.5 µM in assay [1] and 55.5 µM in assay [2].

Take `C/C(=C(\c1ccccc1)c1ccc(OCCN2CCCCC2)cc1)c1ccc(F)cc1`: the IC50 in assay [1] was 43 µM; in assay [2], 16.6 µM.

Consider `C/C(=C(\c1ccccc1)c1ccc(OCCN2CCNCC2)cc1)c1ccccc1`, for which the IC50 in assay [1] and in assay [2] was more than 100 µM each time.

Source of the values: ChEMBL document CHEMBL2412972, “Design, synthesis and biological evaluation of novel triaryl (Z)-olefins as tamoxifen analogues” (Bioorg Med Chem Lett, 2013).
